Data from ChEMBL document CHEMBL1154738, “Vascular disrupting activity of tubulin-binding 1,5-diaryl-1H-imidazoles” (J Med Chem, 2009).
Calls of active or inactive are those of the source. No cut-off for these calls is given here.

Tests used:
HUVEC [1] = assay: Cytotoxicity against HUVEC after 1 hr by crystal violet staining; type: functional, cell-based, Homo sapiens
HUVEC [2] = assay: Cytotoxicity against HUVEC after 72 hrs by crystal violet staining; type: functional, cell-based, Homo sapiens
[3] = Dissociation constant, pKa of the compound; type: physicochemical
HUVEC [4] = assay: Vascular disrupting activity in HUVEC assessed as change in cell morphology with detachment form substrate after 1 hr by crystal violet staining-based inverted light microscopy; type: functional, Homo sapiens
Summary of the method: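 HUVEC treated for 1 h with compound; morphology (cell retraction, rounding, detachment from substrate) examined by light microscopy.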

NCI-H460 = assay: Growth inhibition of human NCI-H460 cells after 3 days by crystal violet staining; type: functional; settings: NCI-H460, 72 h
HCT-15 = assay: Growth inhibition of human HCT15 cells after 3 days by crystal violet staining; type: functional; settings: HCT-15, 72 h
[5] = Growth inhibition of human NCI60 cells after 3 days by crystal violet staining; type: functional; settings: NCI60, 72 h
MDA-MB-435 [6] = assay: Induction of necrosis in central region of human MDA-MB-435 cells exenografted in NCr nu/nu mouse at 20 mg/kg, ip administered as single dose measured after 24 hrs by haematoxylin/eosin staining-based histopathological analysis; type: functional, organism-based; set-up: dose 20 mg/kg
HUVEC [7] = assay: Vascular disrupting activity in HUVEC assessed as appearance of blebbing morphology of rounded cells after 1 hr by FITC-onjugated DAPI staining-based immunofluorescence assay; type: functional, cell-based; settings: Homo sapiens
Summary of the method: (§1)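 HUVEC exposed to vehicle or compound (0.1-1 μM range) for 1 h, then tubulin cytoskeleton examined by immunofluorescence for microtubule disorganization and blebbing of rounded cells.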

HUVEC [8] = assay: Vascular disrupting activity in HUVEC assessed as disruption of capillary-like structure formation on permissive matrix at 0.1 uM after 1 hr by microscopy; type: functional, cell-based; settings: Homo sapiens
Summary of the method: (§2)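 HUVEC seeded on 3D Matrigel form capillary-like cord networks by 24 h; compound then added to formed cords and images taken 1 h later to assess cord disruption and shortening.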

HUVEC [9] = assay: Vascular disrupting activity in HUVEC assessed as disorganization of microtubule after 1 hr by FITC-onjugated DAPI staining-based immunofluorescence assay; type: functional, cell-based; settings: Homo sapiens; summary of the method: as §1
HUVEC [10] = assay: Vascular disrupting activity in HUVEC assessed as disruption of capillary-like structure formation on permissive matrix at 1 uM after 1 hr by microscopy; type: functional, cell-based; settings: Homo sapiens; summary of the method: as §2
MDA-MB-435 [11] = assay: Induction of necrosis in central region of human MDA-MB-435 cells exenografted in NCr nu/nu mouse at 80 mg/kg, ip administered as single dose measured after 24 hrs by haematoxylin/eosin staining-based histopathological analysis; type: functional, organism-based; set-up: dose 80 mg/kg
Mus musculus = assay: Vascular disrupting activity in C57BL/6N mouse assessed as rapid decrease in FGF2-induced vessel formation on permissive matrix at 20 m/kg, ip after 1 hr by FTC-conjugated staining based confocal microscopy; type: functional, organism-based
Summary of the method: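 Matrigel plug containing FGF-2 implanted in mice, vessels allowed to form over 7 days (plug without FGF-2 as negative control). Single ip dose given, then functional perfused vessels visualized 1 h later with FITC-isolectin B4 by confocal microscopy; at least three images per sample, n = 5.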

HUVEC [12] = assay: Vascular disrupting activity in HUVEC assessed as disorganization of microtubule at 0.1 uM after 1 hr by FITC-onjugated DAPI staining-based immunofluorescence assay; type: functional, cell-based; settings: Homo sapiens; summary of the method: as §1
HUVEC [13] = assay: Vascular disrupting activity in HUVEC assessed as appearance of blebbing morphology of rounded cells at 0.1 uM after 1 hr by FITC-onjugated DAPI staining-based immunofluorescence assay; type: functional, cell-based; settings: Homo sapiens; summary of the method: as §1

| Compound | IC50 (HUVEC [4]; huvec) [µM] | GI50 (NCI-H460) [µM] | GI50 (HCT-15) [µM] | GI50 [5] [µM] | further results |
| --- | --- | --- | --- | --- | --- |
| COc1cc(-n2cncc2-c2ccc3ccccc3c2)cc(OC)c1OC [listing 1 of 3 here] | 0.04 |  |  |  | IC50 (HUVEC [1]; huvec): 2.1 µM; IC50 (HUVEC [2]; huvec): 0.11 µM; pKa [3]: 5.58 |
| COc1cc(-n2ccnc2-c2ccc3ccccc3c2)cc(OC)c1OC |  | 0.037 | 0.051 | 0.151 |  |
| COc1cc(-n2ccnc2-c2ccc(N(C)C)cc2)cc(OC)c1OC |  | 0.27 | 0.08 |  |  |
| COc1cc(-n2cncc2-c2ccc(N(C)C)cc2)cc(OC)c1OC |  | 0.079 | 0.036 |  |  |
| COc1cc(-n2cncc2-c2ccc3ccccc3c2)cc(OC)c1OC [listing 2 of 3 here] |  |  |  |  | Activity (MDA-MB-435 [6]): Active; Activity (HUVEC [7]): Dose-dependent effect; Activity (HUVEC [8]): Active; Activity (HUVEC [9]): Dose-dependent effect; Activity (HUVEC [10]): Active; Activity (MDA-MB-435 [11]): Active; Activity (Mus musculus): Active |
| COc1ccc(-c2cncn2-c2cc(OC)c(OC)c(OC)c2)cc1F |  | < 0.01 | < 0.01 | 0.0398 | IC50 (HUVEC [1]; Homo sapiens, HUVEC, 1 h): 17 µM; IC50 (HUVEC [2]; Homo sapiens, HUVEC, 72 h): 0.45 µM; IC50 (HUVEC [4]; Homo sapiens, HUVEC, 1 h): 17.3 µM |
| COc1cc(-n2cncc2-c2ccc3ccccc3c2)cc(OC)c1OC [listing 3 of 3 here] | 41.5 | 0.018 | 0.017 | 0.0724 | IC50 (HUVEC [1]; huvec): 28.3 µM; IC50 (HUVEC [2]; huvec): 0.54 µM |
| COc1ccc(/C=C\c2cc(OC)c(OC)c(OC)c2)cc1O [COMBRETASTATIN A4] |  | < 0.01 | < 0.01 | 0.1 | IC50 (HUVEC [1]; Homo sapiens, HUVEC, 1 h): 0.4 µM; IC50 (HUVEC [2]; Homo sapiens, HUVEC, 72 h): 0.005 µM; Activity (HUVEC [12]): Active; IC50 (HUVEC [4]; Homo sapiens, HUVEC, 1 h): 0.01 µM; Activity (HUVEC [13]): Active |
| COc1ccc(-c2nccn2-c2cc(OC)c(OC)c(OC)c2)cc1 |  | 1.58 | 1.15 | 4.57 |  |
| COc1ccc(-c2cncn2-c2cc(OC)c(OC)c(OC)c2)cc1 [listing 1 of 2 here] | 0.95 |  |  |  | IC50 (HUVEC [1]; huvec): 20 µM; IC50 (HUVEC [2]; huvec): 0.54 µM; pKa [3]: 6.82 |
| COc1ccc(-c2cncn2-c2cc(OC)c(OC)c(OC)c2)cc1 [listing 2 of 2 here] | 6.53 | 0.363 | 0.17 | 0.257 | IC50 (HUVEC [1]; Homo sapiens, HUVEC, 1 h): 36.1 µM; IC50 (HUVEC [2]; Homo sapiens, HUVEC, 72 h): 0.6 µM |
